An excerpt weighted towards active compounds, which were near 4.9% of everything screened.
APP 5'UTR act: APP 5'UTR luciferase reporter activation; SH-SY5Y APP 5'UTR luciferase reporter, luminescence; zero percent = DMSO vehicle wells; activation, % at 2 µM; 190,000 tested, 1% active; AID 1276;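 active = activation above a set limit, based on mean plus 3 SD of controls, cut at about 140% in these data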
STAT1 act: increases IFN-gamma driven STAT1 reporter signal | NIH 3T3 STAT1-luciferase reporter, luminescence; 100% = IFN-gamma alone, no compound | activation (% of control), % at 5.5 µM | 200,000 tested, 2.6% active | AID 932;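 active = activation above the screen-wide mean activation plus 3 SD, cut at about 130% in these data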
NF-kB neuron act: NF-kB expression increase, human neuronal cells; NF-kB reporter expression; hits give high values; fold change at 12.5 µM; 190,000 tested, 1.6% active; AID 1239; in the data active = fold change above about 3.3
STAT3 activator: STAT3 signaling activation | 190,000 tested, 0.91% active | activation (% of control), % at 5.6 µM | AID 871 | U3A cells, IL-6 STAT3-luciferase reporter, luminescence; 100% = signal with IL-6 EC80 alone;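 active = activation above the screen-wide mean of compound activation plus 3 SD, cut at about 130% in these data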
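system = STAT3-luciferase reporter U3A cells | reagent = IL-6 stimulus at 33 ng/mL final | timing = 1 h compound pre-exposure, 6 h IL-6 stimulation, 37 °C | measured by = luminescence | evaluation = % activation versus median of IL-6-stimulated wells | control set = IL-6-only wells as 100% reference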
STAT3 inh: STAT3 signaling inhibition. U3A cells, IL-6 STAT3-luciferase reporter, luminescence; host cell line lacks STAT1. 190,000 tested, 0.89% active. inhibition, % at 5.5 µM. AID 862;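 active = inhibition above the mean inhibition across all screened compounds plus 3 SD, cut at about 44% in these data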
STAT1 inh: inhibitors of IFN-gamma induced STAT1 signaling | NIH 3T3 STAT1-luciferase reporter, luminescence | inhibition, % at 5.5 µM | 200,000 tested, 0.35% active;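 active = inhibition above a set limit, the mean inhibition across all tested compounds plus 3 SD, cut at about 34% in these data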
STAT1 activ conf: STAT1 activation, confirmation assay. 1,200 tested, 97% active. activation (% of control), % at 5.7 µM. shares compounds with STAT1 act. NIH 3T3 STAT1-luciferase reporter, IFN-gamma potentiation, luminescence; 100% = IFN-gamma EC80 alone, no compound. AID 1262;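 active = activation above a set limit carried over from the earlier primary STAT1 screen, cut at about 140% in these data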
NFkB act STAT1ct: NF-kappaB activation in STAT1 activator counter-screen; shares compounds with STAT1 act; HEK293T NF-kB luciferase reporter, TNF-alpha stimulated, luminescence; 100% = TNF-alpha with vehicle only; activation (% of control), % at 5.7 µM; 1,200 tested, 43% active; AID 1306;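 active = activation above the mean of solvent-only control wells plus 3 SD, set per campaign, cut at about 130% in these data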;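 also: TNF-alpha given at a submaximal dose yielding about 80% of full reporter signal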
STAT3 act STAT1c: counter-screen for STAT1 activators: human STAT3 activation; shares compounds with STAT1 act; activation (% of control), % at 5.7 µM; 1,200 tested, 46% active; U3A cells STAT3-luciferase reporter, IL-6, luminescence; cells lack STAT1; 100 = IL-6 alone, no compound effect;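 active = activation above the solvent-only control well mean plus 3 SD, set per plate batch, cut at about 110% in these data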;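 also: higher means more STAT3 reporter activation so hits are non-selective activators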
Numbers stand for hits; - = inactive; . = no result shown.

SMILES	APP 5'UTR act	STAT1 act	NF-kB neuron act	STAT3 activator	STAT3 inh	STAT1 inh	STAT1 activ conf	NFkB act STAT1ct	STAT3 act STAT1c
O=C(Nc1nc(-c2cccs2)cs1)c1ccc(Cl)cc1	-	-	-	-	-	-	.	.	.
COc1ccc(-c2csc(-c3ccccc3)n2)c(OC)c1	195.0	153.4	11.7	-	-	-	226.9	144.4	144.0
COc1ccc(-c2cc(C(=O)NCC3CCCO3)c3ccccc3n2)cc1 (centres undefined)	-	-	-	-	-	-	.	.	.
O=S(=O)(c1ccc(N2CCCCCC2)nc1)N1CCCC1	-	-	-	-	-	-	.	.	.
Cc1ccnc(N2CCN(c3c4c(c(C#N)c5nc6ccccc6n35)CCC4)CC2)c1	-	-	.	-	-	-	.	.	.
c1ccc2c(c1)oc1c(Nc3ccc4c(c3)OCO4)ncnc12	-	158	-	-	-	-	202	142	-
CCc1cc2c(=O)c(-c3ccc4c(c3)OCCO4)coc2cc1OS(C)(=O)=O	-	155.8	-	-	-	-	159.7	137.3	117.1
CCSc1ncc(/C=N/Nc2ccc([N+](=O)[O-])cc2)n1C	-	162.4	-	-	-	-	196.3	149.3	-
COc1ccc(NC(=O)c2ccc(N(C)S(C)(=O)=O)cc2)cc1OC	-	-	-	-	-	-	.	.	.
CC(=Nc1ccc(O)cc1)c1sc2ccccc2c1O	170.7	169.6	13.3	-	-	-	230.5	150.1	-
CCN(C(=O)COC(=O)/C=C/c1c(C)nn(Cc2ccc(C)cc2)c1C)C1CCS(=O)(=O)C1 (centres undefined)	-	-	-	-	-	-	.	.	.
CCC(N=c1cc(-c2ccc(OC)cc2)oc2ccc(C)cc12)C(=O)O (centres undefined)	146.6	163.5	-	-	-	-	137.5	-	-
COC(=O)CSc1nc2cc3c(cc2cc1C#N)OCO3	170	155	6.8	-	-	-	265	147	117
c1ccc(-n2cnc3cc(NCc4cccs4)ccc32)cc1	205	169	-	-	-	-	249	133	-
O=C(Nc1nccs1)c1ccc(-c2ccccc2Cl)o1	156.1	151.9	-	-	-	-	178.0	136.5	-
CCOC(=O)C(C(=O)Nc1ccc(C)cc1)C1CCCCC1 (centres undefined)	-	-	-	-	-	-	.	.	.
O=C1/C(=C/Nc2cccc([N+](=O)[O-])c2)CCc2ccccc21	139.8	168.6	4.52	-	-	-	211.9	133.8	-
CCOC(=O)c1ccc2nc(C)c3c(c2c1)OC(C)C3 (centres undefined)	-	-	-	-	-	-	.	.	.
COc1ccccc1/C=C/C(=O)Nc1ccc2c(c1)OCCO2	-	179.3	8.42	-	-	-	238.1	-	-
CCc1ccc(NC(=O)c2ccccc2Br)cc1	-	155.1	4.15	-	-	-	177.3	137.8	-
CCNc1nc(N)nc(-c2cc(Cl)ccc2O)n1	215	196	6.8	-	-	-	288	145	167
O=C(CN1C(=O)/C(=C\c2ccc(F)cc2)Oc2ccccc21)NCc1ccco1	-	-	-	-	-	-	.	.	.
Cc1ccc2nc(-c3ccc(NC(=O)CCN4C(=O)c5ccccc5C4=O)cc3)sc2c1	-	160	7.4	-	-	-	153	-	-
Cc1ccc(N=C/C(C(=O)C(F)(F)F)=C(\O)c2ccco2)cc1Cl	135.7	182.7	6.07	-	-	-	221.2	-	143.9
CCCCS(=O)(=O)/C=C\C=C/S(=O)(=O)CCCC	-	307.0	-	-	-	-	210.0	-	-
SMILES	APP 5'UTR act	STAT1 act	NF-kB neuron act	STAT3 activator	STAT3 inh	STAT1 inh	STAT1 activ conf	NFkB act STAT1ct	STAT3 act STAT1c
Cc1nn(-c2nnc(NC3CCCCC3)nn2)c(C)c1Br	-	164	-	-	-	-	185	-	122
Cc1cccc(Nc2ncnc3nc[nH]c23)c1	-	-	-	-	-	-	.	.	.
O=Cc1c(-c2ccc(F)cc2)nc2ccccn12	-	-	-	-	-	-	.	.	.
COc1ccc(S(=O)(=O)NCC2CCCN(Cc3cccnc3)C2)cc1 (centres undefined)	-	-	-	-	-	-	.	.	.
CC1=NN(c2ccc(Cl)cc2)C(=O)/C1=C\c1cccn1-c1ccc(S(N)(=O)=O)cc1	-	-	-	-	-	-	.	.	.
COc1ccccc1/C=C/C(=O)Nc1ccc2c(c1)CCC2	176.2	160.6	7.78	-	-	-	196.6	146.8	112.5
Cc1cc(C(F)(F)F)nn1CC(=O)N1CCOCC1	-	-	-	-	-	-	.	.	.
Cc1ccc(C2=NN(S(C)(=O)=O)C(c3ccc4c(c3)OCO4)C2)cc1 (centres undefined)	139.4	210.9	10.4	-	-	-	256.5	141.3	140.0
Cc1nn(C)c(C(=O)N/N=C/c2cc3c(cc2Br)OCO3)c1Br	-	-	-	-	-	-	.	.	.
Cc1ccc(/C=C/c2nnc(-c3ccccc3)o2)cc1	-	-	-	-	-	-	.	.	.
O=C(COc1cccc(NC(=O)c2cccc([N+](=O)[O-])c2)c1)c1ccc(Br)cc1	-	-	-	-	-	-	.	.	.
CCC(C)NC(=O)c1cc(-c2ccc(OC)cc2)on1 (centres undefined)	-	156.9	3.35	-	-	-	178.8	-	-
O=C(/C(C=Nc1ccc(F)cc1)=C(/O)c1ccco1)C(F)(F)F	-	151.2	3.36	-	-	-	162.4	-	-
CCN(CC)c1ccc(/C=N/NC(=O)Nc2ccccc2)cc1	-	162	.	-	-	-	173	134	123
CCOC(=O)C1CCN(C(=O)c2cc3c(=O)n4ccccc4nc3n2C)CC1	-	-	-	-	-	-	.	.	.
CCOC(=O)CSc1nc2cc3c(cc2cc1C)OCO3	-	-	-	-	-	-	.	.	.
N#Cc1c(/N=C/N2CCOCC2)sc2c1CCCCC2	-	154.6	4.88	-	-	-	194.2	-	125.5
O=c1[nH]cnc2scc(-c3ccc(-c4ccccc4)cc3)c12	-	158.8	-	-	-	-	213.7	-	-
O=C(NCc1ccccn1)c1cc(-c2ccc(-c3ccccc3)cc2)nc2ccccc12	-	156	-	-	-	-	199	-	148
CCn1c(-c2ccccc2)csc1=Nc1ccc(O)cc1	152	163	.	-	-	-	172	-	120
CCOC(=O)/C(C#N)=C\C=C1C=CN(C)C=C1	-	154	-	-	-	-	162	-	115
C(=C\c1ccccc1)/C=N/Nc1nc2ccccc2s1	179	158	-	-	-	-	238	141	129
Cc1nc2sc3c(c2c(=O)n1N)CCC3	-	-	-	-	-	-	.	.	.
COc1ccc2oc(=Nc3ccccc3)c(-c3nc4ccccc4[nH]3)cc2c1	137.7	161.2	4.18	-	-	-	164.4	-	137.9

High-throughput results deposited in PubChem by several laboratories.
